# Test results as given in ChEMBL document CHEMBL1150430, “Flavonoids for controlling starch digestion: structural requirements for inhibiting human alpha-amylase” (J Med Chem, 2008).
# How the values were obtained:
# [1] = biological target: T1, Alpha-amylase 1A (Homo sapiens) (UniProt P0DUB6); test: (§1) Inhibition of human salivary alpha-amylase; conditions: concentration not given here
# T1 sequence (whole entry): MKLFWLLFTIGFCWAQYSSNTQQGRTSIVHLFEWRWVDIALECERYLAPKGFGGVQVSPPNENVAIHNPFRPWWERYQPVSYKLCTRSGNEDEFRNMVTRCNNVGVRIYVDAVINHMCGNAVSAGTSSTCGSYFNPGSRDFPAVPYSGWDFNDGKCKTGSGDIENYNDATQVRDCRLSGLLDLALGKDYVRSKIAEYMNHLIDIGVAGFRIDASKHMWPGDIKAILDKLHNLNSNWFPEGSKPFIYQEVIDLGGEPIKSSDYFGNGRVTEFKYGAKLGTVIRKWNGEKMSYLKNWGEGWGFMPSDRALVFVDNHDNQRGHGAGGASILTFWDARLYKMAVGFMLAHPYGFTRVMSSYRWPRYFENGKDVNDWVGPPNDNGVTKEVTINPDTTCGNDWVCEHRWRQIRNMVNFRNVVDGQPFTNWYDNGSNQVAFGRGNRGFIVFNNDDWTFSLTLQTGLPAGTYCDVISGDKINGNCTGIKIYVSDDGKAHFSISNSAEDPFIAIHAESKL
# Outline: (§2)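 Human salivary α-amylase (type IX-A), diluted in water on the day of use, preincubated 30 min with test compound in 50 mM NaH2PO4/50 mM NaCl/0.5 mM CaCl2/0.1% BSA, pH 6.0 (DMSO stocks). Reducing sugar by Nelson-Somogyi, A540; IC50 and maximum % inhibition.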
# Alpha-amylase 1A = biological target: T2, Alpha-amylase 1A (Homo sapiens, UniProt P0DUB6); test: as §1; outline: as §2
# T2 sequence (P0DUB6 whole entry): T1 sequence (whole entry)
SMILES,inhibition [1] [%],IC50 (Alpha-amylase 1A) [µM]
O=c1cc(-c2ccc(O)c(O)c2)oc2cc(O)cc(O)c12 [LUTEOLIN],88.8,18.4
C[C@H]1O[C@H](O[C@H]2[C@H](O)[C@@H](O)[C@@H](O[C@H]3[C@H](O)[C@@H](O)[C@H](O)O[C@@H]3CO)O[C@@H]2CO)[C@H](O)[C@@H](O)[C@@H]1N[C@H]1C=C(CO)[C@@H](O)[C@H](O)[C@H]1O,99.2,
O=C1C[C@@H](c2ccc(O)cc2)Oc2cc(O)cc(O)c21,26.8,
O=c1c(-c2ccc(O)cc2)coc2cc(O)ccc12,23.3,
COc1ccc([C@@H]2CC(=O)c3c(O)cc(O)cc3O2)cc1O,39.8,
Oc1cc(O)c2c(c1)O[C@H](c1ccc(O)c(O)c1)[C@@H](O)C2,13.1,
O=c1c(O)c(-c2ccc(O)c(O)c2)oc2cc(O)c(O)c(O)c12 [QUERCETAGETIN],97.6,10.2
COc1cc(O)c2c(=O)c(O)c(-c3ccc(O)c(O)c3)oc2c1,8.1,
O=c1c(O)c(-c2ccc(O)c(O)c2)oc2cc(O)cc(O)c12 [QUERCETIN],82.1,21.4
O=c1cc(-c2ccc(O)cc2)oc2cc(O)c(O)c(O)c12 [SCUTELLAREIN],98.4,9.64
COc1cc(-c2oc3cc(O)cc(O)c3c(=O)c2O)ccc1O,35.4,
O=c1c(O)c(-c2ccc(O)c(O)c2)oc2cc(O)ccc12 [FISETIN],85.6,19.6
O=c1c(-c2ccc(O)cc2)coc2cc(O)cc(O)c12,25.1,
COc1cc(O)c2c(=O)cc(-c3ccc(O)cc3)oc2c1,17.5,
O=c1c(O)c(-c2ccc(O)cc2)oc2cc(O)cc(O)c12,34.5,
Oc1cc(O)c2c(c1)O[C@H](c1ccc(O)c(O)c1)[C@H](O)C2,10.3,
COc1ccc(-c2cc(=O)c3c(O)cc(O)cc3o2)cc1,14.1,
O=c1c(O)c(-c2cc(O)c(O)c(O)c2)oc2cc(O)cc(O)c12 [MYRICETIN],79,30.2
COc1ccc(-c2cc(=O)c3c(O)cc(O)cc3o2)cc1O,19.2,
